Assay results from ChEMBL document CHEMBL3272163, “Synthesis and antiinflammatory activity of some 2-substituted 4- and 7-benzoxazoleacetic and alpha-methylacetic acids” (J Med Chem, 1977).

Key:
[1] = Octanol-water partition coefficient, P of the compound
[2] = tested on: Rattus norvegicus; experiment: Antiinflammatory activity in rat assessed as carrageenan-induced foot edema at 2 x 100 mg/kg, po relative to control; format: functional
Summary of the method: (§1)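 Rats were given carrageenan-induced foot edema by the Winter et al. method, modified as described in the paper's ref 1. Compound was dosed orally twice (dose × 2). The read-out was percent reduction of swelling relative to untreated controls, with significance given as p values.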

[3] = Toxicity in po dosed mouse; format: organism-based; conditions: in vivo
Summary of the method: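 Approximate LD50 in mice after oral dosing, in mg/kg.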

[4] = Dissociation constant, pKa of the compound in 75% EtOH; format: physicochemical
Summary of the method: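 pKa was determined in 75% EtOH, and values are reported to ±0.025.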

[5] = tested on: Rattus norvegicus; experiment: Antiinflammatory activity in rat assessed as carrageenan-induced foot edema at 2 x 50 mg/kg, po relative to control; format: functional
Summary of the method: as §1

[6] = tested on: Rattus norvegicus; experiment: Antiinflammatory activity in rat assessed as carrageenan-induced foot edema at 2 x 33 mg/kg, po relative to control; format: functional
Summary of the method: as §1

Compound	P [1]	Activity [2] [%]	LD50 [3] [mg/kg]	pKa [4]	Activity [5] [%]	Activity [6] [%]
O=C(O)Cc1cccc2oc(-c3ccccc3)nc12	1.03	28	400	6.3		
O=C(O)Cc1cccc2oc(-c3ccc(Cl)cc3)nc12	9.28	8	600	6.1		
CC(C(=O)O)c1cccc2oc(-c3ccccc3)nc12 (configuration not stated)	6.93				1	
C/C(=C1/SC(=S)NC1=O)c1cccc2oc(-c3ccccc3)nc12		9	> 1600			
CC(C(=O)O)c1cccc2nc(-c3ccccc3)oc12 (configuration not stated)	3.66	44	1200	6.2	26	
CC(C(=O)O)c1cccc2nc(-c3ccc(Cl)cc3)oc12 (configuration not stated)		16	1200	6.25		
Cc1ccc(-c2nc3cccc(C(C)C(=O)O)c3o2)cc1 (configuration not stated)	8.94	10	> 1600	6.2		
C[C@]12CCC(=O)C=C1CC[C@@H]1[C@@H]2[C@@H](O)C[C@@]2(C)[C@H]1CC[C@]2(O)C(=O)CO [HYDROCORTISONE]					33	
CCCCC1C(=O)N(c2ccccc2)N(c2ccccc2)C1=O [PHENYLBUTAZONE]					59	52
